Reference: ChEMBL document CHEMBL1649117, “GRL-02031, a novel nonpeptidic protease inhibitor (PI) containing a stereochemically defined fused cyclopentanyltetrahydrofuran potent against multi-PI-resistant human immunodeficiency virus type 1 in vitro” (Antimicrob Agents Chemother, 2009)

How the values were obtained:
[1] = system: Human immunodeficiency virus 1; assay: Antiviral activity against HIV1 NL4-3 harboring L10F/L24I/M46I/L63P/A71V/G73S/V82T amino acid substitution in protease encoding region infected in human MT4 cells assessed as inhibition of p24 Gag protein production selected at 5 uM of indinavir by ELISA; format: functional, organism-based; settings: Human immunodeficiency virus 1, NL4-3, MT4
Summary of the method: (§1)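 HIV-1NL4-3 (500 TCID50s) was passaged in MT-4 cells, starting at 0.01–0.03 µM PI and raising the drug generally two- to threefold as virus propagated. Cell-free passage used day-7 supernatants. Variants were then tested in MT-4 cells (10^5/ml) with 100 TCID50s, with or without drug, at 37°C. Day-7 p24 Gag was read by chemiluminescent immunoassay; EC50 vs drug-free control; triplicate.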

[2] = system: Human immunodeficiency virus 1; assay: Antiviral activity against HIV1 JSL harboring L10I/L24I/L33F/E35D/M36I/N37S/M46L/I54V/R57K/I62V/L63P/A71V/G73S/82A in protease encoding region infected in human PHA-PBC assessed as inhibition of p24 Gag protein production by ELISA; format: functional, organism-based; settings: Human immunodeficiency virus 1, JSL
Summary of the method: (§2)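 Phytohemagglutinin-stimulated PBMs (10^6/ml) infected with 50 TCID50s of each primary isolate, cultured with or without drug in 10-fold serial dilutions. On day 7, supernatant p24 Gag was measured by automated chemiluminescent enzyme immunoassay. […] Triplicate.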

[3] = system: Human immunodeficiency virus 1; assay: Antiviral activity against HIV1 TM harboring L10I/K14R/R41K/M46L/I54V/L63P/A71V/V82A/L90M/I93L in protease encoding region infected in human PHA-PBC assessed as inhibition of p24 Gag protein production by ELISA; format: functional, organism-based; settings: Human immunodeficiency virus 1, TM; summary of the method: as §2
[4] = system: Human immunodeficiency virus 1; assay: Antiviral activity against HIV1 MOKW infected in human PHA-PBC assessed as inhibition of p24 Gag protein production by ELISA; format: functional, organism-based; settings: Human immunodeficiency virus 1, MOKW; summary of the method: as §2
[5] = system: Human immunodeficiency virus 1; assay: Antiviral activity against HIV1 MM harboring L10I/K43T/M46L/I54V/L63P/A71V/V82A/L90M/Q92K in protease encoding region infected in human PHA-PBC assessed as inhibition of p24 Gag protein production by ELISA; format: functional, organism-based; settings: Human immunodeficiency virus 1, MM; summary of the method: as §2
[6] = system: Human immunodeficiency virus 1; assay: Antiviral activity against HIV1 G harboring L10I/V11I/T12E/I15V/L19I/R41K/M46L/L63P/A71T/V82A/L90M in protease encoding region infected in human PHA-PBC assessed as inhibition of p24 Gag protein production by ELISA; format: functional, organism-based; settings: Human immunodeficiency virus 1, G; summary of the method: as §2
[7] = system: Human immunodeficiency virus 1; assay: Antiviral activity against HIV1 NL4-3 harboring L23I/K43I/M46I/I50L/G51A/A71V amino acid substitution in protease encoding region infected in human MT4 cells assessed as inhibition of p24 Gag protein production selected at 1 uM of atazanavir by ELISA; format: functional, organism-based; settings: Human immunodeficiency virus 1, NL4-3, MT4; summary of the method: as §1
[8] = system: Human immunodeficiency virus 1; assay: Antiviral activity against HIV1 NL4-3 harboring L10I/G48V/I54V/L90M amino acid substitution in protease encoding region infected in human MT4 cells assessed as inhibition of p24 Gag protein production selected at 5 uM of saquinavir by ELISA; format: functional, organism-based; settings: Human immunodeficiency virus 1, NL4-3, MT4; summary of the method: as §1
[9] = system: Human immunodeficiency virus 1; assay: Antiviral activity against HIV1 B harboring L10I/I15V/E35D/N37E/K45R/I54V/L63P/A71V/V82T/L90M/I93L/C95F in protease encoding region infected in human PHA-PBC assessed as inhibition of p24 Gag protein production by ELISA; format: functional, organism-based; settings: Human immunodeficiency virus 1, B; summary of the method: as §2
[10] = system: Human immunodeficiency virus 1; assay: Antiviral activity against HIV1 NL4-3 harboring M46I/V82F/I84V amino acid substitution in protease encoding region infected in human MT4 cells assessed as inhibition of p24 Gag protein production selected at 5 uM of ritonavir by ELISA; format: functional, organism-based; settings: Human immunodeficiency virus 1, NL4-3, MT4; summary of the method: as §1
[11] = system: Human immunodeficiency virus 1; assay: Antiviral activity against HIV1 NL4-3 harboring L10F/D30N/K45I/A71V/T74S amino acid substitution in protease encoding region infected in human MT4 cells assessed as inhibition of p24 Gag protein production selected at 5 uM of nelfinavir by ELISA; format: functional, organism-based; settings: Human immunodeficiency virus 1, NL4-3, MT4; summary of the method: as §1
[12] = system: Human immunodeficiency virus 1; assay: Antiviral activity against HIV1 C harboring L10I/I15V/K20R/L24I/M36I/M46L/I54V/I62V/L63P/K70Q/V82A/L89M in protease encoding region infected in human PHA-PBC assessed as inhibition of p24 Gag protein production by ELISA; format: functional, organism-based; settings: Human immunodeficiency virus 1, C; summary of the method: as §2
[13] = system: Human immunodeficiency virus 1; assay: Ratio of EC50 for HIV1 B harboring L10I/I15V/E35D/N37E/K45R/I54V/L63P/A71V/V82T/L90M/I93L/C95F in protease encoding region to EC50 for HIV1 ERS104pre; format: functional
[14] = system: Human immunodeficiency virus 1; assay: Antiviral activity against HIV1 A harboring L10I/I15V/E35D/N37E/K45R/I54V/L63P/A71V/V82T/L90M/I93L/C95F in protease encoding region infected in human PHA-PBC assessed as inhibition of p24 Gag protein production by ELISA; format: functional, organism-based; settings: Human immunodeficiency virus 1, A
Summary of the method: (§3)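 Phytohemagglutinin-stimulated PBMs (10^6/ml) infected with 50 TCID50s of each primary isolate, cultured with or without drug in 10-fold serial dilutions. On day 7, supernatant p24 Gag was measured by automated chemiluminescent enzyme immunoassay. Triplicate.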

[15] = system: Human immunodeficiency virus 1; assay: Ratio of EC50 for HIV1 JSL harboring L10I/L24I/L33F/E35D/M36I/N37S/M46L/I54V/R57K/I62V/L63P/A71V/G73S/82A in protease encoding region to EC50 for HIV1 ERS104pre; format: functional
[16] = system: Human immunodeficiency virus 1; assay: Ratio of EC50 for HIV1 MM harboring L10I/K43T/M46L/I54V/L63P/A71V/V82A/L90M/Q92K in protease encoding region infected to EC50 for HIV1 ERS104pre; format: functional
[17] = system: Human immunodeficiency virus 1; assay: Ratio of EC50 for HIV1 A harboring L10I/I15V/E35D/N37E/K45R/I54V/L63P/A71V/V82T/L90M/I93L/C95F in protease encoding region to EC50 for HIV1 ERS104pre; format: functional
[18] = system: Human immunodeficiency virus 1; assay: Ratio of EC50 for HIV1 TM harboring L10I/K14R/R41K/M46L/I54V/L63P/A71V/V82A/L90M/I93L in protease encoding region to EC50 for HIV1 ERS104pre; format: functional
Summary of the method: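 PHA-stimulated PBMs (10^6/ml) infected with 50 TCID50s of primary HIV-1 isolate and cultured with 10-fold serial drug dilutions. Day 7 supernatant p24 Gag measured by chemiluminescent enzyme immunoassay. […] Triplicate. Ratio is resistant isolate EC50 over reference isolate EC50.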

[19] = system: Human immunodeficiency virus 1; assay: Ratio of EC50 for HIV1 C harboring L10I/I15V/K20R/L24I/M36I/M46L/I54V/I62V/L63P/K70Q/V82A/L89M in protease encoding region to EC50 for HIV1 ERS104pre; format: functional
[20] = system: Human immunodeficiency virus 1; assay: Antiviral activity against HIV1 ERS104pre infected in human PHA-PBC assessed as inhibition of p24 Gag protein production by ELISA; format: functional, organism-based; settings: Human immunodeficiency virus 1, ERS104pre; summary of the method: as §3
[21] = system: Human immunodeficiency virus 1; assay: Ratio of EC50 for HIV1 G harboring L10I/V11I/T12E/I15V/L19I/R41K/M46L/L63P/A71T/V82A/L90M in protease encoding region to EC50 for HIV1 ERS104pre; format: functional

Cc1cccc(C)c1OCC(=O)N[C@@H](Cc1ccccc1)[C@@H](O)C[C@H](Cc1ccccc1)NC(=O)[C@H](C(C)C)N1CCCNC1=O [LOPINAVIR]
EC50 [1]: > 1000 nM
EC50 [2]: 740 nM
EC50 [3]: 230 nM
EC50 [4]: 29 nM
EC50 [5]: 620 nM
EC50 [6]: 130 nM
EC50 [7]: 25 nM
EC50 [8]: 700 nM
EC50 [9]: 250 nM
EC50 [10]: 110 nM
EC50 [11]: 290 nM
EC50 [12]: 460 nM

CC(C)CN(C[C@@H](O)[C@H](Cc1ccccc1)NC(=O)O[C@H]1CO[C@H]2OCC[C@H]21)S(=O)(=O)c1ccc(N)cc1
EC50 [2]: 26 nM
EC50 [3]: 4 nM
EC50 [4]: 3 nM
Ratio EC50 [13]: 7
EC50 [14]: 3 nM
Ratio EC50 [15]: 7
EC50 [5]: 17 nM
Ratio EC50 [16]: 5
Ratio EC50 [17]: 1
Ratio EC50 [18]: 1
Ratio EC50 [19]: 2
EC50 [9]: 26 nM
EC50 [20]: 3.5 nM
Ratio EC50 [21]: 2
